Results reported in the M2OR odorant receptor database.

Assays:
Conditions in all cases: stereoisomer not certain
OR6A2 (Homo sapiens) = OR6A2 (Homo sapiens) (UniProt O95222)
In short: (§1)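 Each entry records the cell line, G-protein, co-transfected protein and tags used. Methods varied with the source, often transient luciferase assays in mammalian cell lines. A receptor–molecule pair is called responsive (active) if the original authors judged its signal statistically different from baseline and non-responsive (inactive) otherwise.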

OR6B1 (Homo sapiens) = OR6B1 (Homo sapiens) (UniProt O95007)
In short: as §1

OR6B2 (Homo sapiens) = OR6B2 (Homo sapiens) (UniProt Q6IFH4)
In short: as §1

OR6B3 (Homo sapiens) = OR6B3 (Homo sapiens) (UniProt Q8NGW1)
In short: as §1

OR6C1 (Homo sapiens) = OR6C1 (Homo sapiens) (UniProt Q96RD1)
In short: as §1

OR6C2 (Homo sapiens) = OR6C2 (Homo sapiens) (UniProt Q9NZP2)
In short: as §1

OR6C3 (Homo sapiens) = OR6C3 (Homo sapiens) (UniProt Q9NZP0)
In short: as §1

OR6C4 (Homo sapiens) = OR6C4 (Homo sapiens) (UniProt Q8NGE1)
In short: as §1

OR6C6 (Homo sapiens) = OR6C6 (Homo sapiens) (UniProt A6NF89)
In short: as §1

OR6C65 (Homo sapiens) = OR6C65 (Homo sapiens) (UniProt A6NJZ3)
In short: as §1

OR6C68 (Homo sapiens) = OR6C68 (Homo sapiens) (UniProt A6NDL8)
In short: as §1

OR6C70 (Homo sapiens) = OR6C70 (Homo sapiens) (UniProt A6NIJ9)
In short: as §1

OR6C74 (Homo sapiens) = OR6C74 (Homo sapiens) (UniProt A6NCV1)
In short: as §1

OR6C75 (Homo sapiens) = OR6C75 (Homo sapiens) (UniProt A6NL08)
In short: as §1

OR6A2 I50V = tested on: OR6A2 I50V
In short: as §1

OR6B2 R122C C179R = tested on: OR6B2 R122C C179R
In short: as §1

OR6B3 T48I R131C = tested on: OR6B3 T48I R131C
In short: as §1

OR6C1 C130Y H165D V246I = tested on: OR6C1 C130Y H165D V246I
In short: as §1

OR6C4 = tested on: OR6C4
In short: as §1

OR6C6 M6I = tested on: OR6C6 M6I
In short: as §1

Measured: odorant receptor agonist call

OR6C65 (Homo sapiens), sequence (A6NJZ3 whole entry): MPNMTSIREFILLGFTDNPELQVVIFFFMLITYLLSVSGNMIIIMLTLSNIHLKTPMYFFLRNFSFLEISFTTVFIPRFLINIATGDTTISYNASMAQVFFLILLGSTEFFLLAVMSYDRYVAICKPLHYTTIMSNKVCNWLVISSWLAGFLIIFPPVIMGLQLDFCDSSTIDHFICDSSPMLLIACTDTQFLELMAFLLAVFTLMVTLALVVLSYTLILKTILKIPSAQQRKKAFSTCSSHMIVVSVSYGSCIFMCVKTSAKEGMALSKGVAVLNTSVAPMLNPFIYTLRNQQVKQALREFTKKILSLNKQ
OR6C74 (Homo sapiens), sequence (A6NCV1 whole entry): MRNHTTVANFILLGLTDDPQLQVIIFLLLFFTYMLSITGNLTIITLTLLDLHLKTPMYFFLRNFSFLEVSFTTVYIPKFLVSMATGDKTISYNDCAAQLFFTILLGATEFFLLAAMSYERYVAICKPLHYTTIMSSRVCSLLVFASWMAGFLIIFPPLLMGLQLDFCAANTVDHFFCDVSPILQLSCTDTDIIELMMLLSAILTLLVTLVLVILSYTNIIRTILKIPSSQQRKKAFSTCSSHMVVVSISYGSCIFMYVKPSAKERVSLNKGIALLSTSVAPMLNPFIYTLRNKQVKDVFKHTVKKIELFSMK
OR6C70 (Homo sapiens), sequence (A6NIJ9 whole entry): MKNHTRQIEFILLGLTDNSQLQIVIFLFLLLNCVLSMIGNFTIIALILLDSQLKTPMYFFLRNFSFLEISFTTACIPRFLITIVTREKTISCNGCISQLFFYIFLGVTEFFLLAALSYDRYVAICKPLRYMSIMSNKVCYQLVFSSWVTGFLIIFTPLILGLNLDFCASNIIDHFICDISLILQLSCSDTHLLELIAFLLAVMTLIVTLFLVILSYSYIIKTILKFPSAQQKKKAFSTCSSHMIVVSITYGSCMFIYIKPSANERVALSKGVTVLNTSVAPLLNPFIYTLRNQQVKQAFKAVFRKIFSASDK
OR6C1 (Homo sapiens), sequence (Q96RD1 whole entry): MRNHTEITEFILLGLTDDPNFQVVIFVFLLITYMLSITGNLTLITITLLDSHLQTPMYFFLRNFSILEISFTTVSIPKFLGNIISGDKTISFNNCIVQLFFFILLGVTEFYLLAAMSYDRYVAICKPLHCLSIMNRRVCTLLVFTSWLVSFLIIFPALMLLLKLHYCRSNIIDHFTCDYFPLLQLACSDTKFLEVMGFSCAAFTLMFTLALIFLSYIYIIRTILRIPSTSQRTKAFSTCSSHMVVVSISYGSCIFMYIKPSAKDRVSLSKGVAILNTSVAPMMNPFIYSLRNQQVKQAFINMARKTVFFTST
OR6C6 (Homo sapiens), sequence (A6NF89 whole entry): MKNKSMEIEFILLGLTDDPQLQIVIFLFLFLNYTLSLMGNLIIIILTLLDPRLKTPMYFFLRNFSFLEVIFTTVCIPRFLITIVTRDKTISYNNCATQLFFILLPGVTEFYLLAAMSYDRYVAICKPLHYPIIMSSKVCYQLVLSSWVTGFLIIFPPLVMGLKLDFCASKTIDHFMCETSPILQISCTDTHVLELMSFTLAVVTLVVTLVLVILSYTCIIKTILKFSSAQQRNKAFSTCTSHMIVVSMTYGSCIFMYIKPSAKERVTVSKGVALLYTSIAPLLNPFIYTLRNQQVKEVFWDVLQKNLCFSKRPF
OR6C3 (Homo sapiens), sequence (Q9NZP0 whole entry): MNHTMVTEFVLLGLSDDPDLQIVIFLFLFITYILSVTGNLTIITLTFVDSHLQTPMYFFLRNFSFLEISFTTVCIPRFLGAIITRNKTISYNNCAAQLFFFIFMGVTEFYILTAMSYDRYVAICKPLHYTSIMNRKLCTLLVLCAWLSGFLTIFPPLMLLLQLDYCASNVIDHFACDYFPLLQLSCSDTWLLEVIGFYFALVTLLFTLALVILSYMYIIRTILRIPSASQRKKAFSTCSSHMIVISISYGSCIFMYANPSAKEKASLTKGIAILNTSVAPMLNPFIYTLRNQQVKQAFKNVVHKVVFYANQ
OR6C75 (Homo sapiens), sequence (A6NL08 whole entry): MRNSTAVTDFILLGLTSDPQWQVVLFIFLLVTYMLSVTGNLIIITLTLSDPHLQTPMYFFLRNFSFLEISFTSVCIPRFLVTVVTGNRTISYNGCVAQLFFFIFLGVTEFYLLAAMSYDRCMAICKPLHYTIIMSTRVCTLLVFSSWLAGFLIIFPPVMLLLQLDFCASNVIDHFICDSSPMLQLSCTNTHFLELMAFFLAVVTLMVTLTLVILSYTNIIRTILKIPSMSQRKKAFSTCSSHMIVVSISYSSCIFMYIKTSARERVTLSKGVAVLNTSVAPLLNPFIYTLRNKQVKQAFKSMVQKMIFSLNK
OR6B2 (Homo sapiens), sequence (Q6IFH4 whole entry): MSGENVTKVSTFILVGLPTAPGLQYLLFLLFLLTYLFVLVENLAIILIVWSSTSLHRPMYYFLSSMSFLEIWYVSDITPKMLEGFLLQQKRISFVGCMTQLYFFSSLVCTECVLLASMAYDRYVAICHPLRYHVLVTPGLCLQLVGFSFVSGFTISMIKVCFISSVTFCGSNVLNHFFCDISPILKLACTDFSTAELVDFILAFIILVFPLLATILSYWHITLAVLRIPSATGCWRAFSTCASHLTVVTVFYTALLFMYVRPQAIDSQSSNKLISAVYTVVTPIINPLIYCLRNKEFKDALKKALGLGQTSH
OR6A2 (Homo sapiens), sequence (O95222 whole entry): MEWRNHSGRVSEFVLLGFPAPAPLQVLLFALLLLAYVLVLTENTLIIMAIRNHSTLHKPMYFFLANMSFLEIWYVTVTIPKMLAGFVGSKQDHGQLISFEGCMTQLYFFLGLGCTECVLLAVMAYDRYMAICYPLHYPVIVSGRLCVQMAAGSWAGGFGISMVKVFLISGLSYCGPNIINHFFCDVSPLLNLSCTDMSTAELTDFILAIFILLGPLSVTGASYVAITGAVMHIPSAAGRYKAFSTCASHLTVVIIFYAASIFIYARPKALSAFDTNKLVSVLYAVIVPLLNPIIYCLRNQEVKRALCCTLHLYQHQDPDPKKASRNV
OR6C4 (Homo sapiens), sequence (Q8NGE1 whole entry): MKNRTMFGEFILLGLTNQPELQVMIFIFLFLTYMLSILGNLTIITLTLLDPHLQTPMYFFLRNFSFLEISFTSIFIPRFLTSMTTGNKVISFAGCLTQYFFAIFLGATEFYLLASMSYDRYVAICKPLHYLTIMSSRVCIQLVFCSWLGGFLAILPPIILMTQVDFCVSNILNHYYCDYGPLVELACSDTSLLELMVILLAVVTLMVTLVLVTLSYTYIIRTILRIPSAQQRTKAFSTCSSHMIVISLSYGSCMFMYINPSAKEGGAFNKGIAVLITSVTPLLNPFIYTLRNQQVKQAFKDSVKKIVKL
OR6C68 (Homo sapiens), sequence (A6NDL8 whole entry): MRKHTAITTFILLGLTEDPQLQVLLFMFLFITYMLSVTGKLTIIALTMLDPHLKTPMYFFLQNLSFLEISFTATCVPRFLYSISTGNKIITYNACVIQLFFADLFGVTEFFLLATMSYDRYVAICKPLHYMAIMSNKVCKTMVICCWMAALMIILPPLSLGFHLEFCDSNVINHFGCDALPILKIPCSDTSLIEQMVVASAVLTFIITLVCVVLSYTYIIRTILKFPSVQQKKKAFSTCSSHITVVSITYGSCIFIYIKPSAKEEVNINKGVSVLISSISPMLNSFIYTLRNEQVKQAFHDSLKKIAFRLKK
OR6C2 (Homo sapiens), sequence (Q9NZP2 whole entry): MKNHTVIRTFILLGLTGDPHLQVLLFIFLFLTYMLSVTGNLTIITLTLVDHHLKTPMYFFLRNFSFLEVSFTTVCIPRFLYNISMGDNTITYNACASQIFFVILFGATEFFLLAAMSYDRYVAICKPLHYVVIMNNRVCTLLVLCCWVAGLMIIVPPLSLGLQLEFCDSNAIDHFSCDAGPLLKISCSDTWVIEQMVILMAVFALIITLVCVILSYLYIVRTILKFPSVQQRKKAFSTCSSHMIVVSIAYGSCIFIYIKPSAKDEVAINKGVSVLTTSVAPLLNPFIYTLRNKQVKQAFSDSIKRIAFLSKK
OR6B1 (Homo sapiens), sequence (O95007 whole entry): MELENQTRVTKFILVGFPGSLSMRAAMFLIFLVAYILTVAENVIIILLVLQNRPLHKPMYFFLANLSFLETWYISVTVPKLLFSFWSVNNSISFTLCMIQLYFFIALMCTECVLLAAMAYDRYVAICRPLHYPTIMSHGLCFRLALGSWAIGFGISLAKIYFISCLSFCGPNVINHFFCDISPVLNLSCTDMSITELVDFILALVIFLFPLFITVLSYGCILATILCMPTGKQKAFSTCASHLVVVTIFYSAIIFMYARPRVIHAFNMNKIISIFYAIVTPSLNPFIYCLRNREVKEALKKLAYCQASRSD
OR6B3 (Homo sapiens), sequence (Q8NGW1 whole entry): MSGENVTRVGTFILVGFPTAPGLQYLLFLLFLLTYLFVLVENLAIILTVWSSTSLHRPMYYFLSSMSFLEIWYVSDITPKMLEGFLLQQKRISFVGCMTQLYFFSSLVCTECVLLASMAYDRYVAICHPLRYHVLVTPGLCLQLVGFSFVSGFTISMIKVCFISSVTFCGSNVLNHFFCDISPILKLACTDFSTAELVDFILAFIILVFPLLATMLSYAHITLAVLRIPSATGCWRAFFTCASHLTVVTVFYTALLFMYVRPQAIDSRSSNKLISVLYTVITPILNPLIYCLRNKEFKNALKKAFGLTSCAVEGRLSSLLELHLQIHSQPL
OR6A2 I50V, sequence (as listed by the source, stated change not applied): as the sequence (O95222 whole entry) above, with I50V counted along it
OR6C6 M6I, sequence (as listed by the source): as the sequence (A6NF89 whole entry) above, with M6I counted along it
OR6C4, sequence (as listed by the source): as the sequence (Q8NGE1 whole entry) above, with I37V counted along it

Cc1c([N+](=O)[O-])c(C)c([N+](=O)[O-])c(C(C)(C)C)c1[N+](=O)[O-]
not listed: OR6A2 I50V | OR6B2 R122C C179R | OR6B3 T48I R131C | OR6C1 C130Y H165D V246I | OR6C4 | OR6C6 M6I
inactive: all other assays above

C=CCOC(=O)Cc1ccccc1
inactive: all assays above
